According to ChEMBL document CHEMBL2434964, “Novel 1H-pyrrolo[2,3-b]pyridine derivative nortopsentin analogues: synthesis and antitumor activity in peritoneal mesothelioma experimental models” (J Med Chem, 2013):
Calls of active or inactive are those of the source. The rule behind the calls is not given here.

Assays:
[1] = tested on: Meso2; assay: Induction of apoptosis in human Meso2 cells assessed as increase in caspase 3 activation at 12 to 24 […] hrs by DEVD-pNA substrate-based spectrofluorometric analysis relative to control; format: functional, cell-based
[2] = tested on: STO; assay: Induction of apoptosis in human STO cells assessed as increase in caspase 3 activation at 3 to 6 nM hrs by DEVD-pNA substrate-based spectrofluorometric analysis relative to control; format: functional, cell-based
[3] = tested on: Mus musculus; assay: Toxicity in athymic nude mouse xenografted with human STO cells assessed as body weight loss at 25 mg/kg, ip qd for 4 to 5 days per week for 35 days measured on day 17 post dose; format: organism-based; set-up: dose 25 mg/kg, route intraperitoneal; conditions: in vivo, in the assay text read “for 3 weeks measured on day 35” for “for 35 days measured on day 17 post dose”
Summary of the method: (§1)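 Female athymic Swiss nude mice bearing s.c. STO flank xenografts (10⁷ cells). Dosing i.p. qdx4-5/wx3w, starting the day after cell injection. Toxicity recorded as % body weight loss and lethal toxicity. Deaths in treated mice before the first control death were counted as toxic.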

[4] = tested on: Meso2; assay: Induction of apoptosis in human Meso2 cells assessed as DNA fragmentation at IC50 by fluorescence microscopy relative to control; format: functional, cell-based; conditions: TDE = time-dependent effect
[5] = tested on: STO; assay: Induction of apoptosis in human STO cells assessed as DNA fragmentation at IC50 by fluorescence microscopy relative to control; format: functional, cell-based; conditions: TDE = time-dependent effect
[6] = Cell cycle arrest in human STO cells assessed as accumulation at G2/M phase at IC50 after 48 hrs by propidium iodide staining-based FACS-flow cytometry relative to control; format: functional
[7] = Cell cycle arrest in human STO cells assessed as accumulation at G2/M phase at IC50 after 72 hrs by propidium iodide staining-based FACS-flow cytometry relative to control; format: functional
[8] = Cytotoxicity against human W138 cells assessed as growth inhibition after 72 hrs by MTS assay; format: cell-based; conditions: WI-38, 72 h
Summary of the method: (§2)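 Log-phase cells, 4500 per well, plated 24 h, then given 0.1–100 μM compound for 72 h; vehicle (DMSO) controls. MTS read-out at 490 nm as % of DMSO-treated cells. IC50 taken graphically from the dose-response curve. Eight replicates; mean ± SD of at least three independent experiments.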

[9] = biological target: Cyclin-dependent kinase 1/cyclin B1 (Homo sapiens) (UniProt P06493+P14635); assay: Inhibition of CDK1/cyclin B in human STO cells using histone H1 as substrate assessed as histone H1 phosphorylation preincubated at IC50 by immunoprecipitate-based densitometric analysis; format: cell-based; conditions: TDE = time-dependent effect
Summary of the method: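 STO cells exposed at IC50 for 24, 48 and 72 h, with DMSO controls. Lysates immunoprecipitated with anti-cyclin B1, 4 h at 4°C. Precipitates incubated 20 min at 30°C with 3 μg histone H1, MgCl₂, cold ATP and [γ32P]ATP, pH 7.5. Products run on 12% SDS gel and quantified by densitometry as % of DMSO control.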

[10] = Cell cycle arrest in human Meso2 cells assessed as accumulation at G2/M phase at IC50 after 72 hrs by propidium iodide staining-based FACS-flow cytometry relative to control; format: functional
[11] = biological target: Cyclin-dependent kinase 1/cyclin B1 (Homo sapiens, UniProt P06493); assay: Inhibition of human recombinant CDK1/cyclin B after 30 mins by fluorescence assay; format: protein-complex assay
Summary of the method: (§3)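 Recombinant kinases (CDK1/cyclin B; GSK3β) in Omnia fluorescence assay with peptide substrate, ATP and DTT in kinase buffer, run 30 min at 30°C. Compound range 0.05-50 μM. Fluorescence read at ex 360/em 485 nm. IC50 taken graphically; mean ± SD of three independent experiments.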

[12] = tested on: STO; assay: Induction of apoptosis in human STO cells assessed as inhibition of survivin phosphorylation at Thr34 at IC50 by Western blotting analysis; format: functional, cell-based
[13] = tested on: STO; assay: Induction of apoptosis in human STO cells assessed as chromatin condensation at IC50 by fluorescence microscopy relative to control; format: functional, cell-based; conditions: TDE = time-dependent effect
[14] = Antitumor activity against human STO cells xenografted in athymic nude mouse assessed as tumor volume inhibition at 25 mg/kg, ip qd for 4 to 5 days per week for 3 weeks measured on day 17 post dose; format: functional; conditions: route intraperitoneal
Summary of the method: (§4)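 Female athymic Swiss nude mice, 8-10 weeks old; 10⁷ exponentially growing STO cells injected s.c. into right flank. Dosing i.p. qdx4-5/wx3w, starting the day after cell injection. Tumor volume = d²xD/2. TVI% = 100-(mean TV treated/mean TV control x 100), read 17 days after end of treatment (day 35). Two-tailed Student's t test.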

[15] = Cell cycle arrest in human Meso2 cells assessed as accumulation at G2/M phase at IC50 after 48 hrs by propidium iodide staining-based FACS-flow cytometry relative to control; format: functional
[16] = tested on: Meso2; assay: Induction of apoptosis in human Meso2 cells assessed as chromatin condensation at IC50 by fluorescence microscopy relative to control; format: functional, cell-based; conditions: TDE = time-dependent effect
[17] = tested on: STO; assay: (§5) Cytotoxicity against human STO cells assessed as growth inhibition after 72 hrs by MTS assay; format: functional, cell-based; summary of the method: as §2
[18] = as §5; format: functional, cell-based; summary of the method: as §2
[19] = Cell cycle arrest in human STO cells assessed as reduction of cells at G1 phase at IC50 after 48 to 72 hrs by propidium iodide staining-based FACS-flow cytometry relative to control; format: functional
[20] = Cell cycle arrest in human STO cells assessed as increase in sub-G1 phase accumulation at IC50 after 72 hrs by propidium iodide staining-based FACS-flow cytometry relative to control; format: functional
[21] = Cell cycle arrest in human Meso2 cells assessed as reduction of cells at G1 phase at IC50 after 48 to 72 hrs by propidium iodide staining-based FACS-flow cytometry relative to control; format: functional
[22] = biological target: Glycogen synthase kinase-3 beta (Homo sapiens, UniProt P49841); assay: Inhibition of human GSK-3 beta after 30 mins by fluorescence assay; summary of the method: as §3
[23] = (§6) Cytotoxicity against human cells Meso2 assessed as growth inhibition after 72 hrs by MTS assay; format: functional, cell-based; conditions: Meso2, 72 h; summary of the method: as §2
[24] = species on record: Homo sapiens; assay: as §6; format: functional, cell-based; summary of the method: as §2
[25] = tested on: Mus musculus; assay: Toxicity in athymic nude mouse xenografted with human STO cells assessed as mortality at 25 mg/kg, ip qd for 4 to 5 days per week for 3 weeks measured on day 17 post dose; format: organism-based; set-up: dose 25 mg/kg, route intraperitoneal; conditions: in vivo
Summary of the method: (§7)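 Female athymic Swiss nude mice, 8-10 weeks old, given 10⁷ exponentially growing STO cells s.c. in the right flank. Dosing i.p. qdx4-5/wx3w, starting the day after cell injection. Toxicity was scored as body weight loss and lethal toxicity, reported as toxic deaths per treated group (n=8). Deaths in treated mice before the first control death were counted as toxic.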

[26] = Cell cycle arrest in human Meso2 cells assessed as increase in sub-G1 phase accumulation at IC50 after 72 hrs by propidium iodide staining-based FACS-flow cytometry relative to control; format: functional
[27] = Induction of apoptosis in human Meso2 cells assessed as increase in caspase 3 activation at IC80 after 72 hrs by DEVD-pNA substrate-based spectrofluorometric analysis relative to control; format: functional
Summary of the method: (§8)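 Cells exposed 72 h at IC80, with 1% (v/v) DMSO controls. Caspase-9 activity read as LEHD-pNA cleavage and caspase-3 as DEVD-pNA cleavage, by spectrofluorometry (ex 380 nm/em 460 nm), reported as rfu. Mean ± SD of at least three experiments.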

[28] = Induction of apoptosis in human Meso2 cells assessed as increase in caspase 9 activation at IC80 after 72 hrs by LEHD-pNA substrate-based spectrofluorometric analysis relative to control; format: functional; summary of the method: as §8
[29] = Induction of apoptosis in human STO cells assessed as increase in caspase 3 activation at IC80 after 72 hrs by DEVD-pNA substrate-based spectrofluorometric analysis relative to control; format: functional; summary of the method: as §8
[30] = Induction of apoptosis in human STO cells assessed as increase in caspase 9 activation at IC80 after 72 hrs by LEHD-pNA substrate-based spectrofluorometric analysis relative to control; format: functional; summary of the method: as §8
[31] = Antitumor activity against human STO cells xenografted in athymic nude mouse assessed as tumor volume inhibition at 50 mg/kg, ip qd for 4 to 5 days per week for 3 weeks measured on day 17 post dose; format: functional; conditions: route intraperitoneal; summary of the method: as §4
[32] = tested on: Mus musculus; assay: Toxicity in athymic nude mouse xenografted with human STO cells assessed as body weight loss at 50 mg/kg, ip qd for 4 to 5 days per week for 3 weeks measured on day 17 post dose; format: organism-based; set-up: dose 50 mg/kg, route intraperitoneal; conditions: in vivo; summary of the method: as §1
[33] = tested on: Meso2; assay: Potentiation of paclitaxel-induced cytotoxicity in human Meso2 cells assessed as inhibition of cell survival at 2 to 8 uM after 72 hrs by MTS assay; format: functional, cell-based
Summary of the method: (§9)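 Paclitaxel given for 24 h, then test compound added for 72 h more. Fixed paclitaxel:compound ratios were 1:100 in STO and 1:333 in MesoII. Survival by MTS at 490 nm. Expected additive effect taken as the product of single-agent effects. Interaction scored by Chou–Talalay combination index (<1 synergy).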

[34] = tested on: Meso2; assay: Induction of apoptosis in human Meso2 cells assessed as increase in caspase 3 activation at 4 to 8 uM hrs by DEVD-pNA substrate-based spectrofluorometric analysis in presence of paclitaxel; format: functional, cell-based
[35] = tested on: STO; assay: Induction of apoptosis in human STO cells assessed as increase in caspase 3 activation at 0.3 to 0.6 uM hrs by DEVD-pNA substrate-based spectrofluorometric analysis in presence of paclitaxel; format: functional, cell-based
[36] = tested on: Meso2; assay: Induction of apoptosis in human Meso2 cells assessed as increase in caspase 3 activation at 4 to 8 uM hrs by DEVD-pNA substrate-based spectrofluorometric analysis relative to control; format: functional, cell-based
[37] = tested on: STO; assay: Potentiation of paclitaxel-induced cytotoxicity in human STO cells assessed as inhibition of cell survival at 0.15 to 0.6 uM after 72 hrs by MTS assay; format: functional, cell-based; summary of the method: as §9
[38] = tested on: STO; assay: Induction of apoptosis in human STO cells assessed as increase in caspase 3 activation at 0.3 to 0.6 uM hrs by DEVD-pNA substrate-based spectrofluorometric analysis relative to control; format: functional, cell-based
[39] = tested on: Mus musculus; assay: Toxicity in athymic nude mouse xenografted with human STO cells assessed as mortality at 50 mg/kg, ip qd for 4 to 5 days per week for 3 weeks measured on day 17 post dose; format: organism-based; set-up: dose 50 mg/kg, route intraperitoneal; conditions: in vivo; summary of the method: as §7

Sequence of Cyclin-dependent kinase 1/cyclin B1 (P06493 whole entry): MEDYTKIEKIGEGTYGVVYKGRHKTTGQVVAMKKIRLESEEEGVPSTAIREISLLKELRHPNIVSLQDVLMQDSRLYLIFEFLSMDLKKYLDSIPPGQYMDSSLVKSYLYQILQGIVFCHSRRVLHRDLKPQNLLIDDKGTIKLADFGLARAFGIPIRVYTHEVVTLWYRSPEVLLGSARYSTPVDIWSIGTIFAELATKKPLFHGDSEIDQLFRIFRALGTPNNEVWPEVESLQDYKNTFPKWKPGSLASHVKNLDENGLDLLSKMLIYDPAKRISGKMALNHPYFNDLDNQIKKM
Sequence of Cyclin-dependent kinase 1/cyclin B1 (P14635 whole entry, further chain): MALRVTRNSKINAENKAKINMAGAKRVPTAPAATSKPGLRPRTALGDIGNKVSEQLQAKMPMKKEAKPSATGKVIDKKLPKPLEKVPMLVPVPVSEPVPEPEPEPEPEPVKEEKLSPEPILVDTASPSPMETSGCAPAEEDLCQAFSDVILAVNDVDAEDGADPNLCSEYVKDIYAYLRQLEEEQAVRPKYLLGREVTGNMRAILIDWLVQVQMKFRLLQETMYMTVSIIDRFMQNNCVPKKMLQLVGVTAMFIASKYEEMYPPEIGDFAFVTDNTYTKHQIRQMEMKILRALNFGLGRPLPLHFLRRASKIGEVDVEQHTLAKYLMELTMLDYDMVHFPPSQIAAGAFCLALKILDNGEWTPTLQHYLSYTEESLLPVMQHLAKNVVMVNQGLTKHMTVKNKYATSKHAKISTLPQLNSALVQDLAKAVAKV
Sequence of Cyclin-dependent kinase 1/cyclin B1 (Homo sapiens) (P06493 whole entry, looked up): as the sequence (P06493 whole entry) above
Sequence of Cyclin-dependent kinase 1/cyclin B1 (Homo sapiens) (P14635 whole entry, looked up): as the sequence (P14635 whole entry, further chain) above
Sequence of Glycogen synthase kinase-3 beta (P49841 whole entry): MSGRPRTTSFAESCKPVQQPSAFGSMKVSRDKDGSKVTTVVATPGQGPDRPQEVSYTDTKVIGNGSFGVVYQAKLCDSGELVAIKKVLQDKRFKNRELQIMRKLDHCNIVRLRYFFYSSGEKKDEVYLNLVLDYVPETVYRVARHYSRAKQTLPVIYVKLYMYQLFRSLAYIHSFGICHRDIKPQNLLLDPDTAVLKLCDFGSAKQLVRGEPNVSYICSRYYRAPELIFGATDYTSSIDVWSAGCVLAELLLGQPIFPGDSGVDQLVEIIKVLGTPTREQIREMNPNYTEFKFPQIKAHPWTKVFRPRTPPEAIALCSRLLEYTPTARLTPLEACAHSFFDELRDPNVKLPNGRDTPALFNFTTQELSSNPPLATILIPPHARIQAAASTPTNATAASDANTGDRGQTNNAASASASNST

SMILES | Activity [4] | Activity [5] | Activity [6] [%] | Activity [7] [%] | IC50 [8] [µM] | inhibition [9] | Activity [10] [%] | IC50 [11] [µM] | inhibition [12] | Activity [13] | Activity [15] [%] | Activity [16] | inhibition [17] | IC50 [18] [µM] | Activity [19] | Activity [20] [%] | Activity [21] | IC50 [22] [µM] | IC50 [23] [µM] | inhibition [24] | also measured
CC(=O)O[C@H]1C(=O)[C@@]2(C)[C@H]([C@H](OC(=O)c3ccccc3)[C@]3(O)C[C@H](OC(=O)[C@H](O)[C@@H](NC(=O)c4ccccc4)c4ccccc4)C(C)=C1C3(C)C)[C@]1(OC(C)=O)CO[C@@H]1C[C@@H]2O |  |  |  |  |  |  |  |  |  |  |  |  |  |  |  |  |  |  |  |  | Activity [1]: Active; Activity [2]: Active
Cn1cc(-c2nc(-c3c[nH]c4ncccc34)cs2)c2cc(F)ccc21 | tde | tde | 33.3 | 41.9 | > 100 | tde | 41.9 | 0.89 | Active | tde | 33.3 | tde | Dose-dependent effect | 0.49 | Active | 27.6 | Active | 42.2 | 25.1 | Dose-dependent effect | Activity [3]: 4%; inhibition in vivo at 25 mg/kg [14]: 73%; Activity [25]: Non-toxic; Activity [26]: 28.6%
Cn1cc(-c2csc(-c3c[nH]c4ccc(F)cc34)n2)c2cccnc21 |  |  |  |  | 15.4 |  |  |  |  |  |  |  | Dose-dependent effect | 0.54 |  |  |  |  | 13.3 | Dose-dependent effect | 
Cn1cc(-c2nc(-c3cn(C)c4ncccc34)cs2)c2cc(F)ccc21 | tde | tde | 33.3 | 41.9 | > 100 | tde | 41.9 | 0.86 | Active | tde | 33.3 | tde | Dose-dependent effect | 0.43 | Active | 26.5 | Active | 35.7 | 4.85 | Dose-dependent effect | Activity [3]: 7%; fold change (FC) [27]: 7.8; inhibition in vivo at 25 mg/kg [14]: 58%; fold change (FC) [28]: 11.9; fold change (FC) [29]: 10; fold change (FC) [30]: 12; Activity [25]: Non-toxic; Activity [26]: 27.9%
Cn1cc(-c2nc(-c3cn(C)c4ncccc34)cs2)c2ccccc21 |  |  |  |  | 18.8 |  |  |  |  |  |  |  | Dose-dependent effect | 0.61 |  |  |  |  | 16.8 | Dose-dependent effect | 
Cn1cc(-c2csc(-c3c[nH]c4ccccc34)n2)c2cccnc21 | tde | tde | 33.3 | 41.9 | > 100 | tde | 41.9 | 0.75 | Active | tde | 33.3 | tde | Dose-dependent effect | 0.33 | Active | 25.8 | Active | 40.2 | 4.11 | Dose-dependent effect | inhibition in vivo at 50 mg/kg [31]: 75%; Activity [32]: 1%; inhibition [33]: Active; Activity [34]: Active; Activity [35]: Active; Activity [36]: Active; inhibition [37]: Active; Activity [38]: Active; Activity [39]: Non-toxic; Activity [26]: 19.9%
